Test results taken from ChEMBL document CHEMBL1909595, “Characterization of a novel and selective CB1 antagonist as a radioligand for receptor occupancy studies” (Bioorg Med Chem Lett, 2011).
pIC50, pKd: −log10 of the molar value. One block for each molecule: values may come before it.

Columns and labels:
[1] = system: Brain; experiment: Drug uptake in brain of mouse expressing CB1 receptor at 10 uM; assay type: ADME, tissue-based; settings: in vivo
[2] = system: Brain; experiment: Drug uptake in brain of CB1 receptor knockout mouse at 10 uM; assay type: ADME, tissue-based; settings: in vivo
[3] = biological target: T1, Cannabinoid receptor 1 (Rattus norvegicus, UniProt P20272); experiment: Binding affinity to rat brain CB1 receptor after 90 mins by scintillation counting
In short: (§1)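 Rat whole-brain or CHO (human CB1) membranes were homogenized in 10 mM HEPES/1 mM EGTA pH 7.4 with protease inhibitors, DTT and sucrose. Centrifuged at 1000 g, then the pellet was taken at 100,000 g and resuspended in 20 mM HEPES, 1 mM EGTA, 1 mM DTT, 1 mM MgCl2. Saturation with increasing [3H]BMS-725519; nonspecific binding by cold BMS-725519. 90 min at room temperature, GF/B filtration, scintillation counting. Kd and Bmax derived.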

[4] = biological target: T2, Cannabinoid receptor 1 (Homo sapiens, UniProt P21554); experiment: Binding affinity to human CB1 receptor expressed in CHO cells after 90 mins by scintillation counting; assay type: cell-based; in short: as §1
[5] = system: Plasma; experiment: Free plasma concentration in Sprague-Dawley rat at 3 mg/kg, po measured 6 hrs post dose; assay type: ADME, organism-based; design: dose 3 mg/kg, route oral; settings: in vivo
[6] = system: Plasma; experiment: Free plasma concentration in Sprague-Dawley rat at 1 mg/kg, po measured 6 hrs post dose; assay type: ADME, organism-based; design: dose 1 mg/kg, route oral; settings: in vivo
[7] = system: Rattus norvegicus; experiment: Ex vivo receptor occupancy of CB1 receptor in Sprague-Dawley rat at 1 mg/kg, po measured 6 hrs post dose; assay type: functional
In short: (§2)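 Male Sprague-Dawley rats were dosed p.o. (0.03–30 mg/kg, vehicle 10% DMAC/cremophor/ethanol, 2 ml/kg) 1 h before the dark cycle. Brains were taken 6 h post-dose, three per group, frozen and cut into 20 µm cryosections. Sections pre-incubated 30 s, then 6 min with 40 nM [3H]BMS-725519 in chilled HEPES buffer. Nonspecific binding by 5 µM unlabelled BMS-725519. Three 30 s washes. Cerebellar density measured by phosphor imaging (DLU/mm², background-subtracted); occupancy expressed relative to vehicle specific binding.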

[8] = system: Rattus norvegicus; experiment: Antiobesity activity in Sprague-Dawley rat assessed as reduction in food intake at 3 mg/kg, po measured after 20 hrs; assay type: functional; design: scale not given: the % may be the effect or the level left
In short: (§3)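 Male Sprague-Dawley rats, six per group, trained to bar-press for food pellets in operant chambers. Dosed p.o. in 10% DMAC/10% EtOH/10% Cremophor/70% water at 2 ml/kg. Two 20 h sessions starting at dark-cycle onset, 4 h apart. The first session was the baseline used to balance groups. Pellets counted at 1, 2, 4, 8, 12 and 20 h after lock-out. One-way ANOVA with Fisher PLSD.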

[9] = biological target: Cannabinoid receptor 2 (Homo sapiens, UniProt P34972); experiment: Displacement of [3H]-CP55940 from human CB2 receptor
[10] = system: Rattus norvegicus; experiment: Ex vivo receptor occupancy of CB1 receptor in Sprague-Dawley rat at 30 mg/kg, po measured 6 hrs post dose; assay type: functional; in short: as §2
[11] = system: Rattus norvegicus; experiment: Antiobesity activity in Sprague-Dawley rat assessed as reduction in food intake at 0.03 mg/kg, po measured after 20 hrs; assay type: functional; design: scale not given: the % may be the effect or the level left; in short: as §3
[12] = system: Rattus norvegicus; experiment: Ex vivo receptor occupancy of CB1 receptor in Sprague-Dawley rat at 0.3 mg/kg, po measured 6 hrs post dose; assay type: functional; in short: as §2
[13] = system: Rattus norvegicus; experiment: Antiobesity activity in Sprague-Dawley rat assessed as reduction in food intake at 10 mg/kg, po measured after 20 hrs; assay type: functional; design: scale not given: the % may be the effect or the level left; in short: as §3
[14] = system: Plasma; experiment: Free plasma concentration in Sprague-Dawley rat at 0.03 mg/kg, po measured 6 hrs post dose; assay type: ADME, organism-based; design: dose 0.03 mg/kg, route oral; settings: in vivo
[15] = system: Rattus norvegicus; experiment: Antiobesity activity in Sprague-Dawley rat assessed as reduction in food intake at 1 mg/kg, po measured after 20 hrs; assay type: functional; design: scale not given: the % may be the effect or the level left; in short: as §3
[16] = system: Plasma; experiment: Free plasma concentration in Sprague-Dawley rat at 10 mg/kg, po measured 6 hrs post dose; assay type: ADME, organism-based; design: dose 10 mg/kg, route oral; settings: in vivo
[17] = system: Plasma; experiment: Free plasma concentration in Sprague-Dawley rat at 0.1 mg/kg, po measured 6 hrs post dose; assay type: ADME, organism-based; design: dose 0.1 mg/kg, route oral; settings: in vivo
[18] = system: Rattus norvegicus; experiment: Antiobesity activity in Sprague-Dawley rat assessed as reduction in food intake at 0.1 mg/kg, po measured after 20 hrs; assay type: functional; design: scale not given: the % may be the effect or the level left; in short: as §3
[19] = biological target: T1, Cannabinoid receptor 1; experiment: Displacement of [3H]BMS-725519 from rat brain CB1 receptor after 45 mins by autoradiography
[20] = system: Plasma; experiment: Free plasma concentration in Sprague-Dawley rat at 0.3 mg/kg, po measured 6 hrs post dose; assay type: ADME, organism-based; design: dose 0.3 mg/kg, route oral; settings: in vivo
[21] = system: Rattus norvegicus; experiment: Ex vivo receptor occupancy of CB1 receptor in Sprague-Dawley rat at 3 mg/kg, po measured 6 hrs post dose; assay type: functional; in short: as §2
[22] = Protein binding in human; assay type: ADME
[23] = system: Rattus norvegicus; experiment: Antiobesity activity in Sprague-Dawley rat assessed as reduction in food intake at 30 mg/kg, po measured after 20 hrs; assay type: functional; design: scale not given: the % may be the effect or the level left; in short: as §3
[24] = system: Plasma; experiment: Free plasma concentration in Sprague-Dawley rat at 30 mg/kg, po measured 6 hrs post dose; assay type: ADME, organism-based; design: dose 30 mg/kg, route oral; settings: in vivo
[25] = system: Rattus norvegicus; experiment: Ex vivo receptor occupancy of CB1 receptor in Sprague-Dawley rat at 10 mg/kg, po measured 6 hrs post dose; assay type: functional; in short: as §2
[26] = biological target: T2, Cannabinoid receptor 1; experiment: Displacement of [3H]-SR-141716 from human CB1 receptor
[27] = biological target: T1, Cannabinoid receptor 1; experiment: Displacement of [3H]-SR-141716 from rat CB1 receptor
[28] = system: Rattus norvegicus; experiment: Ex vivo receptor occupancy of CB1 receptor in Sprague-Dawley rat at 0.03 mg/kg, po measured 6 hrs post dose; assay type: functional; in short: as §2
[29] = system: Rattus norvegicus; experiment: Antiobesity activity in Sprague-Dawley rat assessed as reduction in food intake at 0.3 mg/kg, po measured after 20 hrs; assay type: functional; design: scale not given: the % may be the effect or the level left; in short: as §3
[30] = system: Rattus norvegicus; experiment: Ex vivo receptor occupancy of CB1 receptor in Sprague-Dawley rat at 0.1 mg/kg, po measured 6 hrs post dose; assay type: functional; in short: as §2

T1 sequence (P20272 whole entry): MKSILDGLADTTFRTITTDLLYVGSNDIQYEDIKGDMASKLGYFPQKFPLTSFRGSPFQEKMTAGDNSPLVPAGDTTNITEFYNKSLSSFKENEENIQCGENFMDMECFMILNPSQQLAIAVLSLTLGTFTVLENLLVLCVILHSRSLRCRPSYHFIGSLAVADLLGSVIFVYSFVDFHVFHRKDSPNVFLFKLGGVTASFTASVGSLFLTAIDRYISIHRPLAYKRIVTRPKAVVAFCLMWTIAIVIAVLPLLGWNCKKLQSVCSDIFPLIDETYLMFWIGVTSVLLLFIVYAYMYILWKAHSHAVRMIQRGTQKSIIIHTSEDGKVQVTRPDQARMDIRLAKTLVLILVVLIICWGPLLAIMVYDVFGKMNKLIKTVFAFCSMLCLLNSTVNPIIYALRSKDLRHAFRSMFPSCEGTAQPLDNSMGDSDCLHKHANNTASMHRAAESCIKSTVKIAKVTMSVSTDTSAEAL
T2 sequence (P21554 whole entry): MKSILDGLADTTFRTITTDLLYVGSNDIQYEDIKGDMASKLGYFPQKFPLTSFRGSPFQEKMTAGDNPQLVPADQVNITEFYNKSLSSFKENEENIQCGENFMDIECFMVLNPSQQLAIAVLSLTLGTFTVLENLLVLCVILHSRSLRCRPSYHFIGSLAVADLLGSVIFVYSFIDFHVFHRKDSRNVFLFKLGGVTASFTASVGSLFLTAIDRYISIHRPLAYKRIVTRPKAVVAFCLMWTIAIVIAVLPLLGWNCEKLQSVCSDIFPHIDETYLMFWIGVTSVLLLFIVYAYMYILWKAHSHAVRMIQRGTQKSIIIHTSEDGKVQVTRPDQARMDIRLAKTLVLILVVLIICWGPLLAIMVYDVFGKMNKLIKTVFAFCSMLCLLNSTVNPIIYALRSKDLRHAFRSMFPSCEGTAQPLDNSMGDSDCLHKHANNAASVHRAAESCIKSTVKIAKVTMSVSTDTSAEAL
Sequence of Cannabinoid receptor 2 (P34972 whole entry): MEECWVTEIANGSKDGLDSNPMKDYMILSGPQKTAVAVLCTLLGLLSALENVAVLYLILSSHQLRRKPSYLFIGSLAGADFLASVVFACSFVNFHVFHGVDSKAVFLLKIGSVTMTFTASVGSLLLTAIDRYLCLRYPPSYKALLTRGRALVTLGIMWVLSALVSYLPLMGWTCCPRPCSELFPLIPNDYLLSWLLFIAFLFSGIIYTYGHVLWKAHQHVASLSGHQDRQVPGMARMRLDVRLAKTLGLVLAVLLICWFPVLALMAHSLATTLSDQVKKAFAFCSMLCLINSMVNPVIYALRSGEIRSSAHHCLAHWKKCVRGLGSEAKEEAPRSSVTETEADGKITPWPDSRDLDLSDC

Drug uptake [1]: Active | Drug uptake [2]: Not Active | pKd [3]: 7.54 | pKd [4]: 8.40
Structure (SMILES): [3H]c1cc(-c2cnn3c(=O)n(Cc4ccc(C(F)(F)F)nc4[3H])nc3c2-c2ccncc2)ccc1Cl

Cp(f) [5]: 112 nM | Cp(f) [6]: 49.4 nM | pKd [9]: < 5.00 | Cp(f) [14]: 1.5 nM | Cp(f) [16]: 531 nM | Cp(f) [17]: 5.4 nM | pIC50 [19]: 7.43 | Cp(f) [20]: 15.3 nM | fraction unbound [22]: 0.05 | Cp(f) [24]: 1047 nM | pKd [26]: 8.34 | pKd [27]: 7.91
Structure (SMILES): O=c1n(Cc2ccc(C(F)(F)F)nc2)nc2c(-c3ccncc3)c(-c3ccc(Cl)cc3)cnn12
Activity [7]: 29.8% | Activity [8]: 41.5% | Activity [10]: 74.1% | Activity [11]: 0% | Activity [12]: 20.6% | Activity [13]: 67.4% | Activity [15]: 23.7% | Activity [18]: 0% | Activity [21]: 55.6% | Activity [23]: 72.5% | Activity [25]: 64.5% | Activity [28]: 12.7% | Activity [29]: 22.3% | Activity [30]: 14.3%
